Experimental data reported in PubChem BioAssay.
The source made the active and inactive calls.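 How the source made its calls: active means viability at or below 30% in both replicate assays; inconclusive means viability at or below 30% in just one of the two assays; inactive means the rest.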

Assay: HUVEC growth inhibition – cell-based, human, primary screen (AID 575);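 further: 100% = median of untreated cell wells with 0.1% DMSO on each plate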
Details: HUVEC proliferation, CellTiter-Glo luminescence, 72 h; at 10 µM; stronger effect = lower value
Outline: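 Material: primary human umbilical vein endothelial cells / Schedule: 72 h exposure, 37 °C, 5% CO2, 30 min RT equilibration / Signal: ATP-based CellTiter-Glo luminescent read / Read-out basis: percent of median DMSO-control luminescence / Control set: 32 DMSO-only cell-control wells (high), 32 MePR drug-control wells (low) per plate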

SMILES	viability
COc1ccc(OC)c(CNC(=O)CCN2C(=O)COc3ccccc32)c1	90.1% (inactive)
Cc1ccc(C(=O)CSc2nnc(CNc3ccc(C)cc3C)o2)cc1	81.7% (inactive)
CCn1c(SCc2cccc(C(F)(F)F)c2)nnc1-c1ccco1	93.9% (inactive)
O=C(CC1CCCCC1)NCc1ccccn1	92.2% (inactive)
c1ccc(-c2nn3nnnc3c3ccccc23)cc1	105% (inactive)
CN=C(Nc1ccc2c(c1)OCO2)SC1CC(=O)N(c2ccccc2)C1=O (stereo not given)	78.3% (inactive)
O=C1c2ccccc2C(=O)N1CCCCN1CCN(CCCCN2C(=O)c3ccccc3C2=O)CC1	93% (inactive)
Cc1cccc(-n2ncc(C#N)c2N)c1	109% (inactive)
Cc1cc(NC(=O)COc2ncnc3sc(C)c(C)c23)no1	97.6% (inactive)
O=C(CN1C(=O)CCS(=O)(=O)c2ccccc21)NCc1ccc(F)cc1	85% (inactive)
C=CCSc1n[nH]c(-c2ccc(OC)cc2)n1	108% (inactive)
COc1ccc(N2CCN(C(=O)CN3C(=O)C4CC=CCC4C3=O)CC2)cc1 (stereo not given)	99.7% (inactive)
CSC1CCCCC1(O)CSc1nc2c(cc1C#N)CCCC2 (stereo not given)	75.4% (inactive)
O=C(CCCCn1c(=O)[nH]c2ccsc2c1=O)NCc1cccnc1	96.3% (inactive)
CCc1nnc(NC(=O)OCc2ccccc2)s1	106% (inactive)
O=C(CP(=O)(c1ccccc1)c1ccccc1)N1CCCCC1	111% (inactive)
Cc1nc(NC2=NCN(CCc3ccccc3)CN2)nc2c(C)cccc12	81.9% (inactive)
O=C(c1ccc(CNS(=O)(=O)c2cccc(C(F)(F)F)c2)cc1)N1CCOCC1	102% (inactive)
CCNc1oc(COc2ccccc2F)nc1C#N	89.8% (inactive)
CC1CC(C)CN(CCCNC(=O)c2ccc3c(c2)NC(=O)C(N2CCCCC2)S3)C1 (stereo not given)	88.6% (inactive)

SMILES	viability
CS(=O)(=O)N(CC(=O)NC1CC1)c1cccc(F)c1	86.5% (inactive)
O=C(CCCNS(=O)(=O)c1ccccc1)NCc1ccco1	94.5% (inactive)
CCOC(=O)CSC1=Nc2ccccc2C2=NC(CC(=O)NCc3cccs3)C(=O)N12 (stereo not given)	81.9% (inactive)
Cc1ccc(-c2nnn(CC(=O)N(CC(=O)NCC3CCCO3)c3ccccc3)n2)o1 (stereo not given)	88.7% (inactive)
O=C(c1ccncc1)N1CCN(C(=O)c2cccs2)CC1	103% (inactive)
CC(=O)CC(=O)Nc1ccccc1NC(C)=O	105% (inactive)
O=C(O)C1CC=CCC1C(=O)Nc1cccc(C(=O)N2CCCCC2)c1 (stereo not given)	107% (inactive)
C#CCN1C(=O)C(O)(CC(=O)c2cc(OC)ccc2OC)c2ccccc21 (stereo not given)	78.6% (inactive)
Cn1c(COc2ccccc2)nnc1SCC(=O)Nc1ccc(N2CCOCC2)c(Cl)c1	94.4% (inactive)
Nn1cnnc1SCC(=O)Nc1ccc2c(c1)OCCO2	97.5% (inactive)
N#Cc1nc(COc2ccccc2)oc1NCCN1CCOCC1	108% (inactive)
CSc1nnc(-c2cnccn2)n1C	107% (inactive)
Cc1ccc(OCc2nnc(SCC(=O)N3CCOCC3)n2C)cc1	102% (inactive)
Cc1[nH]nc2c1C1(CCN(C(=O)c3ccccc3)CC1)C(C#N)=C(N)O2	104% (inactive)
COc1ccc(S(=O)(=O)NC(CC(=O)NCc2ccco2)c2ccco2)cc1 (stereo not given)	99.7% (inactive)
COc1ccc(C(=O)N2CCOCC2)cc1Br	116% (inactive)
Cn1c(=O)c2ccccc2n(Cc2ccccc2F)c1=O	101% (inactive)
CN(C)C(=O)C12CCC(C)(c3nc4ccccc4nc31)C2(C)C (stereo not given)	105% (inactive)
CC1(C)NC(=O)N(CCOc2cccc(Cl)c2Cl)C1=O	98.7% (inactive)
Cc1nn(Cc2ccccc2)c(C)c1NC(=O)CCC(=O)O	110% (inactive)
